Experimental data as given in ChEMBL document CHEMBL1134589, “Antimalarial simplified 3-aryltrioxanes: synthesis and preclinical efficacy/toxicity testing in rodents” (2001).

Tests used:
Mus musculus [1] = assay: Antimalarial efficacy against Plasmodium berghei in mice (Mus musculus) when administered subcutaneously each day for 4 days to five mice (Mus musculus) per dose regimen; format: functional; conditions: sc, 96 h
Summary of the method: (§1)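 P. berghei-infected mice; four doses (1, 3, 10 and 30 mg/kg) given once daily for four days, five mice per dose regimen, by sc or iv route as per line. ED50 and ED90 derived from the dose–response, reported in mg/kg and µmol/kg.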

Mus musculus [2] = assay: Antimalarial efficacy against Plasmodium berghei in mice (Mus musculus) when administered intravenously each day for 4 days to five mice (Mus musculus) per dose regimen; format: functional; conditions: iv, 96 h; summary of the method: as §1

Row | Compound | ED50 (Mus musculus [1]) | ED50 (Mus musculus [2]) | ED90 (Mus musculus [1]) | ED90 (Mus musculus [2])
1 | CCN(CC)CCCC(C)Nc1ccnc2cc(Cl)ccc12 (stereo unspecified) [CHLOROQUINE] | 1 mg/kg | 5 mg/kg | – | –
2 | CCO[C@H]1O[C@@H]2O[C@@]3(C)CC[C@H]4[C@H](C)CC[C@@H]([C@H]1C)[C@@]24OO3 [ARTEMOTIL] | 0.9 mg/kg | 0.46 mg/kg | 1.4 mg/kg | –
3 | CO[C@H]1O[C@@]2(c3ccc(C(=O)O)cc3)CC[C@H]3CCCC[C@]31OO2 | 10.5 mg/kg | 16.5 mg/kg | 19.5 mg/kg | 48 mg/kg
4 | C[C@@H]1[C@H](OCc2ccc(C(=O)O)cc2)O[C@@H]2O[C@@]3(C)CC[C@@H]4[C@@H](C)CC[C@@H]1[C@]24OO3 [ARTELINIC ACID] | 6.6 mg/kg | 4.3 mg/kg | 14 mg/kg | 15.5 mg/kg
5 | CO[C@@H]1O[C@@]2(c3ccc(F)cc3)CC[C@H]3CCCC[C@]31OO2 | 4.7 mg/kg | 4 mg/kg | 8.3 mg/kg | 8 mg/kg
6 | CO[C@@H]1O[C@@]2(c3ccc(C(=O)O)cc3)CC[C@H]3CCCC[C@]31OO2 | 22.5 mg/kg | 19.5 mg/kg | 112 mg/kg | 55 mg/kg
